OX1R antag-1 = human HCRTR1 antagonism. inhibition, % at 5 µM. CHO/OX1R cells, Fluo-8 calcium fluorescence, orexin A. 0.43% of 330,000 active. AID 434989;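 active = inhibition above its plate's threshold, mean inhibition of all tested compounds on the plate plus 3 SD, cut at about 37% in these data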;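 note: 0% = orexin A challenge wells and 100% = SB-334867-A antagonist wells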
Target sequence (O43613 whole entry, looked up): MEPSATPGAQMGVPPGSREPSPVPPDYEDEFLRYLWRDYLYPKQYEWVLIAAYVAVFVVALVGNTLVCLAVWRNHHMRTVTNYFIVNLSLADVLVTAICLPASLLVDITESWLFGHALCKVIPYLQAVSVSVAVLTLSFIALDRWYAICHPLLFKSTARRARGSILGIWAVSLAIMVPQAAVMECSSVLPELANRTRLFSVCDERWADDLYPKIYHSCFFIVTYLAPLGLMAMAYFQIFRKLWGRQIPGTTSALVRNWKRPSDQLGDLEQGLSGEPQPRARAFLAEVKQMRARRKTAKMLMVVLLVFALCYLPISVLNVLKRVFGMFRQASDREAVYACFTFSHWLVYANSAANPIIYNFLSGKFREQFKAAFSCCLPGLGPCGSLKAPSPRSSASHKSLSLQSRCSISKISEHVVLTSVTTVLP
OX1R antag-2 = blocks the human orexin 1 receptor; OX1R-expressing cells, FRET antagonist read-out; inhibition, % at 6.6 µM; 1.8% of 330,000 active; O43613; in the data active = inhibition mostly above about 38%, no sharp cut-off; inactive = mostly below about 40%;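 note: 0% = agonist challenge alone and 100% = reference antagonist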
OXTR potentiator = potentiates the human oxytocin receptor response | AID 2445 | activation, % at 3 µM | 0.061% of 320,000 active | CHO-OTR cells, Fluo-8 calcium fluorescence, potentiator mode; 0% = oxytocin EC15, 100% = EC100;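 active = activation above that plate's cutoff, the mean activation of tested compounds plus 3 SD, cut at about 6.6% in these data, passing the limit was not always enough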;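 note: 100% uses oxytocin at 75 nM as the full agonist control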
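Dosing: Single dose, 3.0 µM nominal final compound concentration | Material: Human OTR in CHO cells | Technique: Kinetic Fluo-8 calcium fluorescence | Benchmarks: EC15 oxytocin alone as 0%, 75 nM oxytocin as 100% | Probe or stimulus: Oxytocin at about EC15, sub-maximal agonist stimulus | Incubation: Compound 6 min at room temperature before oxytocin, 100 s read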
V1R ag counter = V1a receptor agonism, counter-screen for OXTR agonists; P37288; CHO-V1R cells, Fluo-8 calcium fluorescence, agonist mode; 0% DMSO, 100% 3 nM vasopressin; activation, % at 3 µM; 0.25% of 320,000 active;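 active = activation above the mean activation of all tested compounds plus 3 SD, per screening run, cut at about 20% in these data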;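 note: signal is peak over basal fluorescence ratio across a 100 second FLIPR read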
OXTR ag = agonists of human oxytocin receptor. P30559. CHO-OTR cells, Fluo-8 calcium fluorescence; normalized: DMSO 0%, oxytocin 100%. activation, % at 3 µM. 0.32% of 320,000 active. AID 2435;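 active = activation above the mean of all tested compounds plus 3 SD, cutoff set per screening run, cut at about 20% in these data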;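 note: peak over basal fluorescence ratio from a 100 s FLIPR kinetic read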
CHO parental Ca = signal in parental CHO cells, OX1R antagonist counter-screen; inhibition, % at 5.6 µM; parental CHO-K1, ATP-induced calcium, Fluo-8 fluorescence; 0.63% of 330,000 active;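 active = inhibition above that plate's mean sample inhibition plus 3 SD, cut at about 26% in these data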;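 note: 0% = ATP-challenged DMSO wells and 100% = DMSO wells without ATP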
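Test system: untransfected parental CHO cell line; also added: ATP stimulus; dosing: 5.6 µM, single dose; signal: calcium-sensitive Fluo-8 fluorescence; measure: percent inhibition of ATP-evoked calcium rise, normalized to controls; benchmarks: low control ATP plus DMSO, high control DMSO only; replication: one well per compound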
Active calls of the source: *. Compounds with a hit are over-represented: about 2.7% of the library has one in this group of screens.

SMILES | OX1R antag-1 | OX1R antag-2 | OXTR potentiator | V1R ag counter | OXTR ag | CHO parental Ca
Cn1c(N)c(-c2ccccc2)c2ccc([N+](=O)[O-])cc2c1=O | 53* | 32 | -17 | 51* | 46* | 43*
CCN1C(=O)[C@H]2[C@@H](c3ccc(C)cc3)N3C(=O)N(c4ccccc4)C(=O)[C@@]3(Cc3ccc(Cl)cc3)[C@H]2C1=O | -44 | 63* | -9 | 2 | 1 | -14
O=C(CCC(=O)OCC(=O)c1ccc([N+](=O)[O-])cc1)Nc1ccccc1Cl | -13 | 58* | -2 | 0 | 0 | 0
Nc1ccc2nc3c(=O)n(C4CCCCC4)c(=O)[nH]c3nc2c1 | 46* | 53 | -8 | 159* | 91* | 39*
c1ccc(-c2nc(NCc3cccnc3)c3ccccc3n2)cc1 | 9 | 49* | 0 | 1 | 1 | -11
CCOc1ccccc1N(CC(=O)NCCSc1ccccn1)S(=O)(=O)c1ccc(C)cc1 | -13 | 42* | -9 | 0 | 2 | -32
Cc1cc(SCC(=O)N(C)C2CCCCC2)nc2ccccc12 | -3 | 36* | -4 | 0 | -1 | -14
C[n+]1c2n(c3ccccc31)N=C(c1ccc(Cl)cc1)CS2 | -29 | 21 | -2 | -1 | 0 | -21
Cc1cccc2c1NC(=O)C2(c1ccc(O)cc1)c1ccc(O)cc1 | 8 | 24 | -4 | 0 | 0 | 4
CN(C)c1ccc(-c2nc3ccccc3c(=O)[nH]2)cc1 | 17 | 57* | -24 | 0 | 0 | -4
COc1ccc2c(c1)OC[C@H]1[C@H]2N2C(=O)c3cc(OC)ccc3NC(=O)[C@@]2(C)[C@H]1c1ccccc1 | -21 | 22 | -4 | 0 | 0 | -27
O=C(NC1CCN(Cc2ccccc2)CC1)C(NS(=O)(=O)c1cccc2nsnc12)c1ccccc1 (centres undefined) | -36 | 77 | -8 | 1 | 1 | -23
COCCNC(=O)C1CCCN(S(=O)(=O)c2ccc3c(c2)CC(C)N3C(=O)C2CC2)C1 (centres undefined) | -26 | 14 | 3 | 0 | 0 | -17
Cc1ccc(S(=O)(=O)N2CCOc3ccccc32)c(C)c1NS(C)(=O)=O | -11 | 16 | -2 | 3 | 6 | -5
O=[N+]([O-])c1cc(S(=O)(=O)Nc2cccc(C(F)(F)F)c2)ccc1-n1nnc2ccccc21 | 45* | 88* | -31 | 11 | 11 | 43*
CCOC(=O)Nc1ccc2c(c1)Sc1ccccc1N2C(=O)CCN1CCOCC1 | -22 | 28 | -1 | 0 | 1 | -17
Cc1ccc(C(C)C)c(OCCNCc2ccccc2)c1 | -25 | 26 | -10 | 10 | 9 | 2
CN=C1SC(CC(=O)NCCc2ccc(OC)c(OC)c2)C(=O)N1C (centres undefined) | 104* | 4 | -13 | 47* | 34* | 101*
Cc1ccc(NC(=O)CN(C)S(=O)(=O)c2cccc3nsnc23)cc1C | -18 | 64 | -13 | 3 | 0 | -26
N#C/C(=C(/O)COC(=O)c1ccccc1O)c1nc2ccccc2s1 | 0 | 53* | -4 | 3 | 4 | 5
CC(OC(=O)CCC(=O)N1CCN(S(=O)(=O)c2ccc3ccccc3c2)CC1)C(=O)NC(N)=O (centres undefined) | -19 | 18 | 3 | -1 | -1 | -19
O=C(CSc1ncnc2[nH]ncc12)Nc1nc(-c2ccc(F)c(F)c2)cs1 | 45* | 52* | -11 | 6 | 7 | 42*
COc1ccc(-c2cn[nH]c2-c2ccc(OCc3ccc([N+](=O)[O-])cc3)cc2O)cc1OC | 5 | 30 | -4 | 1 | 0 | -6
O=C(c1cccc([N+](=O)[O-])c1)N(c1ccccn1)c1ccccn1 | 9 | 13 | -2 | 0 | 1 | -1
CC1(C)CC(N=C2C([N+](=O)[O-])=CC=C3C2=NC2(CCCCC2)N3O)CC(C)(C)N1 | -2 | 74* | -1 | 0 | 1 | 8
SMILES | OX1R antag-1 | OX1R antag-2 | OXTR potentiator | V1R ag counter | OXTR ag | CHO parental Ca
Cc1ccc(S(=O)(=O)NC(=O)Nc2cccc([N+](=O)[O-])c2)cc1 | -10 | 20 | -13 | 1 | 2 | 4
N=c1oc2c3c4c(cc2cc1C(=O)Nc1ccccc1)CCCN4CCC3 | 94* | 95* | -21 | 60* | 112* | 62*
COc1cccc(CNC(=O)Cn2ccc3cc(S(=O)(=O)N4CCCCCC4)ccc32)c1OC | -22 | 11 | -6 | 3 | 0 | -18
O=C(Cc1c(Cl)cccc1Cl)Nc1ccncc1Cl | -12 | 16 | -11 | 12 | 2 | -6
CCN1/C(=C/C=C/c2sc3ccccc3[n+]2CC)Sc2ccccc21 | 36 | 41* | -8 | 9 | 10 | 61*
O=C(COC(=O)c1ccccc1NC(=O)c1ccco1)NC1CCCCC1 | -20 | 2 | -15 | 0 | -1 | -13
COc1ccc(N(C)S(=O)(=O)c2cccc(C(=O)OCC(=O)N(C)c3ccccc3)c2)cc1 | -2 | 11 | -10 | 7 | 12 | -19
NS(=O)(=O)c1cc(C(=O)Nc2ccc3c(c2)CCC3)ccc1Cl | -22 | 25 | -2 | 2 | 2 | 4
Cc1c(C(=O)N2CCC(C(N)=O)CC2)oc2ccc(Br)cc12 | -1 | 15 | 5 | 1 | 1 | -13
Cn1nc(-c2ccc(Cl)cc2)nc2c(=O)n(C)c(=O)nc1-2 | -16 | 91* | 1 | 2 | -1 | -24
O=C(Nc1cccc(/C=C/c2ccccn2)c1)c1ccc(-n2cncn2)c([N+](=O)[O-])c1 | -3 | 26 | -7 | 8 | 1 | -3
O=C(Nc1ccc(Cl)cc1)C1C2CCCCC21 (centres undefined) | 32 | 17 | -22 | 0 | -2 | 62*
O=C(O)c1cccc(Nc2cc(Cl)c3nonc3c2[N+](=O)[O-])c1 | -6 | 58* | 1 | 0 | -1 | -12
CC(=O)Nc1ccc(NC(=O)CSc2nnc(NC(=O)c3ccc(Br)o3)s2)cc1 | -11 | 13 | 2 | 1 | 0 | -5
Cn1cc([N+](=O)[O-])c(C(=O)NNC(=O)c2ccc([N+](=O)[O-])cc2Cl)n1 | -13 | 44* | 0 | 0 | 1 | 4
CN(C)CCCNS(=O)(=O)c1cc(Cl)ccc1Cl | -23 | 18 | 1 | 1 | 2 | -14
CC1CCCC(NC(=O)C2CCCN2S(=O)(=O)c2cccc3nsnc23)C1C (centres undefined) | -28 | 71* | -2 | -1 | -1 | -15
Cc1ccc(Cn2nnc(C(=O)Nc3cc(C)ccc3C)c2N)cc1 | 13 | -1 | -9 | 23* | 20* | 9
CC1CCCN(C2=C(NS(=O)(=O)c3ccc(Br)cc3)C(=O)c3ccccc3C2=O)C1 (centres undefined) | -32 | 41 | -7 | -1 | -3 | -8
O=[N+]([O-])c1ccc(Sc2n[nH]c(-c3ccccc3)n2)nc1 | -12 | 74* | 4 | 5 | 0 | -6
COc1ccc(/C=C/C(=O)c2ccc3c(c2)OCO3)c(OC)c1 | -16 | 23 | -6 | 1 | 0 | -13
COc1cc(-c2ccc3oc(-c4ccsc4)cc(=O)c3c2)cc(OC)c1OC | 9 | 67* | -2 | -1 | -2 | -20

Source: PubChem BioAssay
